How the values were obtained:
Assay type in all cases: functional
[1] = tested on: Plasmodium yoelii nigeriensis; experiment: Antimalarial activity against multidrug-resistant Plasmodium yoelii nigeriensis in mice (Mus musculus) at 96 mg/kg/day peroral dose after 4 days; conditions: route oral
Procedure, shortened: (§1)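 Colony-bred Swiss mice (25 ± 1 g) were given 1 × 10⁶ parasitized RBC on day 0. Groups of five were dosed orally from day 0 to 3 in two divided doses daily, 0.1 mL per dose, in groundnut oil (hemisuccinates in 5% NaHCO₃). Parasitemia was read from thin blood smears on days 4–28. % suppression = [(C − T)/C] × 100 against untreated controls. β-Arteether served as positive control.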

[2] = tested on: Plasmodium yoelii nigeriensis; experiment: Antimalarial activity against multidrug-resistant Plasmodium yoelii nigeriensis in mice (Mus musculus) at 48 mg/kg/day peroral dose over 4 days; conditions: route oral; procedure, shortened: as §1
[3] = tested on: Plasmodium yoelii nigeriensis; experiment: Antimalarial activity against multidrug-resistant Plasmodium yoelii nigeriensis in mice (Mus musculus) at 24 mg/kg/day peroral dose after 4 days; conditions: route oral; procedure, shortened: as §1
Mus musculus = experiment: Survival of mouse at 48 mg/kg/day, po after 28 days
Procedure, shortened: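 Swiss mice (25 ± 1 g) were infected with 1 × 10⁶ parasitized RBC on day 0. Five mice per dose were treated orally on days 0–3, twice daily, in groundnut oil or 5% NaHCO₃. Parasitemia was followed by thin smears to day 28. Protection is the percentage of treated mice surviving beyond day 28. β-Arteether served as positive control.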

[4] = tested on: Plasmodium yoelii nigeriensis; experiment: Antimalarial activity against multidrug-resistant Plasmodium yoelii nigeriensis in mice (Mus musculus) at 100 mg/kg/day peroral dose after 4 days; conditions: route oral
[5] = tested on: Plasmodium yoelii nigeriensis; experiment: Antimalarial activity against multidrug-resistant Plasmodium yoelii nigeriensis in mice (Mus musculus) at 30 mg/kg/day peroral dose after 4 days; conditions: route oral

| SMILES | Activity [1] | further results |
| --- | --- | --- |
| C=C(c1ccc(-c2ccccc2)cc1)C1COC2(CCC(=O)CC2)OO1 (centres undefined) | 92% |  |
| C=C(c1ccccc1)C1COC2(CCC(=O)CC2)OO1 (centres undefined) | 7% |  |
| C=C(c1ccccc1)C1COC2(CCC(O)CC2)OO1 (centres undefined) | 78% |  |
| C=C(c1ccc(-c2ccccc2)cc1)C1COC2(CCC(OC(=O)CCC(=O)O)CC2)OO1 (centres undefined) | 99% |  |
| C=C(c1ccc(-c2ccccc2)cc1)C1COC2(CCC(O)CC2)OO1 (centres undefined) | 91% |  |
| C=C(c1ccccc1)C1COC2(CCC(OC(=O)CCC(=O)O)CC2)OO1 (centres undefined) | 82% |  |
| C=C(c1ccccc1)C1COC2(CCC(C)(O)CC2)OO1 (centres undefined) | 92% |  |
| C=C(c1ccccc1)C1COC2(CCC(=C(C)C(=O)OCC)CC2)OO1 (centres undefined) | 39% |  |
| C=C(c1ccc(-c2ccccc2)cc1)C1COC2(CCC(=C(C)C(=O)OCC)CC2)OO1 (centres undefined) | 100% | Activity [2]: 100% |
| C=C(c1ccccc1)C1COC2(CCC(O)(c3ccccc3)CC2)OO1 (centres undefined) | 95% |  |
| C=C(c1ccc(Cl)cc1)C1COC2(CCC(=C(C)C(=O)OCC)CC2)OO1 (centres undefined) | 87% |  |
| C=C(c1ccc(Cl)cc1)C1COC2(CCC(OC(=O)CCC(=O)O)CC2)OO1 (centres undefined) | 39% |  |
| C=C(c1ccc(Cl)cc1)C1COC2(CCC(=CC(=O)OCC)CC2)OO1 (centres undefined) | 100% | Activity [3]: 100%; Activity [2]: 100% |
| C=C(c1ccc(C)cc1)C1COC2(CCC(OC(=O)CCC(=O)O)CC2)OO1 (centres undefined) | 97% |  |
| C=C(c1ccc(OC)cc1)C1COC2(CCC(=CC(=O)OCC)CC2)OO1 (centres undefined) | 100% | Activity [2]: 100%; Activity (Mus musculus): 40% |
| C=C(c1ccc(Cl)cc1)C1COC2(CCC(O)CC2)OO1 (centres undefined) | 74% |  |
| C=C(c1ccc(C)cc1)C1COC2(CCC(O)CC2)OO1 (centres undefined) | 37% |  |
| C=C(c1ccc(C2CCCCC2)cc1)C1COC2(CCC(=CC(=O)OCC)CC2)OO1 (centres undefined) | 100% | Activity [2]: 100%; Activity (Mus musculus): 40% |
| C=C(c1ccc(C)cc1)C1COC2(CCC(=O)CC2)OO1 (centres undefined) | 7% |  |
| C=C(c1ccc(Cl)cc1)C1COC2(CCC(=O)CC2)OO1 (centres undefined) | 18% |  |
| C=C(c1ccc(OC)cc1)C1COC2(CCC(=C(C)C(=O)OCC)CC2)OO1 (centres undefined) | 18% |  |

| SMILES | Activity [1] | further results |
| --- | --- | --- |
| C=C(c1ccc2ccccc2c1)C1COC2(CCC(=CC(=O)OCC)CC2)OO1 (centres undefined) | 100% | Activity [3]: 100%; Activity [2]: 100% |
| C=C(c1ccc2ccccc2c1)C1COC2(CCC(=C(C)C(=O)OCC)CC2)OO1 (centres undefined) | 97% |  |
| C=C(c1ccc(C2CCCCC2)cc1)C1COC2(CCC(=O)CC2)OO1 (centres undefined) | 100% |  |
| C=C(c1ccc2ccccc2c1)C1COC2(CCC(=O)CC2)OO1 (centres undefined) | 15% |  |
| C=C(c1ccccc1)C1COC2(CCC(=CC(=O)OCC)CC2)OO1 (centres undefined) | 100% | Activity [3]: 99%; Activity [2]: 100% |
| C=C(c1ccc(OC)cc1)C1COC2(CCC(=O)CC2)OO1 (centres undefined) | 32% |  |
| C=C(c1ccc(C)cc1)C1COC2(CCC(=C(C)C(=O)OCC)CC2)OO1 (centres undefined) | 100% |  |
| C=C(c1ccc(C)cc1)C1COC2(CCC(=CC(=O)OCC)CC2)OO1 (centres undefined) | 100% | Activity [3]: 100%; Activity [2]: 100% |
| C=C(c1ccc(C2CCCCC2)cc1)C1COC2(CCC(=C(C)C(=O)OCC)CC2)OO1 (centres undefined) | 100% |  |
| C=C(c1ccc(-c2ccccc2)cc1)C1COC2(CCC(=CC(=O)OCC)CC2)OO1 (centres undefined) | 100% | Activity [2]: 93% |
| C=C(c1ccccc1)C1COC2(CCC(O)(CC(=O)OCC)CC2)OO1 (stereo in doubt; 24a) | 87% |  |
| C=C(c1ccccc1)C1COC2(CCC(O)(CC(=O)OCC)CC2)OO1 (stereo in doubt; 24b) | 37% |  |
| C=C(c1ccc(-c2ccccc2)cc1)C1COC2(CCC(O)(CC(=O)OCC)CC2)OO1 (stereo in doubt; 25a) | 93% |  |
| C=C(c1ccc(-c2ccccc2)cc1)C1COC2(CCC(O)(CC(=O)OCC)CC2)OO1 (stereo in doubt; 25b) | 97% |  |
| C=C(c1ccc(Cl)cc1)C1COC2(CCC(O)(CC(=O)OCC)CC2)OO1 (stereo in doubt; 26a) | 31% |  |
| C=C(c1ccc(Cl)cc1)C1COC2(CCC(O)(CC(=O)OCC)CC2)OO1 (stereo in doubt; 26b) | 74% |  |
| CCO[C@H]1O[C@@H]2O[C@@]3(C)CC[C@H]4[C@H](C)CC[C@@H]([C@H]1C)[C@@]24OO3 [ARTEMOTIL] |  | Activity [3]: 100%; Activity [2]: 100% |
| CCN(CC)CCCC(C)Nc1ccnc2cc(Cl)ccc12 (centres undefined) [CHLOROQUINE] |  | Activity [4]: 100%; Activity [5]: 100% |
| CCCCN(CCCC)CCC(O)c1cc2c(Cl)cc(Cl)cc2c2cc(C(F)(F)F)ccc12 (centres undefined) [HALOFANTRINE] |  | Activity [4]: 100%; Activity [5]: 100% |
| OC(c1cc(C(F)(F)F)nc2c(C(F)(F)F)cccc12)C1CCCCN1 (centres undefined) [MEFLOQUINE] |  | Activity [4]: 100%; Activity [5]: 100% |
